The record followed here is the RNAGym collection of RNA variant scans (doi:10.1126/science.aae0568).

First the molecules themselves.
B1: tRNA (parent)
chain: GUUCCGUUGGCGUAAUGGUAACGCGUCUCCCUCCUAAGGAGAAGACUGCGGGUUCGAGUCCCGUACGGAACG

Fewer inactive variants are shown than the library holds. Some results are limits rather than exact numbers.

This series covers variants of B1. Description: yeast fitness relative to wild type (ratio to wild type); higher = fitter; tRNA-Arg(CCU), competitive growth, 37 C, YPD. Put shortly:
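A pool of Saccharomyces cerevisiae strains, each with a tRNA-Arg(CCU) gene variant at the native genomic locus, was competed in YPD at 37°C for 24 hours across six parallel replicates. The variants had been chemically synthesised at a 3% per-site mutation rate over 69 sites, and gene amplicons before and after competition were read by 100-nucleotide paired-end sequencing. Darwinian fitness relative to wild type rested on changes in genotype frequencies. Genotypes required ≥ 100 starting reads, and estimates < 0.5 were set to 0.5.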
For GUUCCGUUGGCGUUAUGGUAAGGCGUCUCCCUCCUAAGGAGAAGACUGCGGGUUCGCGUCCCCUAUGGAACG, the yeast fitness stood at 0.578.
For GUUCCGUUGGCGUUAUCGUAACGCGUCUCGCUCCUAAGGACCAGACCGCAGGUUCGAGUCCAGUACGGAACG the value was at most 0.5; for GUUCCGUUGGCGUUAUGGUAACGCGUCACCCUCCUAAGGAGAAGACUGCGGGUUCGAGUCCCGUACCGAACG, at most 0.5; for GUUCCGUUGGCGUUAUGGUAACCCGUCUCCCUCCUAAGGAGAAGACUGCGGGUUGGAGUCCCGUACGGAACG, at most 0.5.
As for GUUCCGUUGGCGUUAUGGUAACGGGUCUCCCUCCUAAGGAGAAGACUGCGGGUGCGAGUCCCGUACGGAACG, the figure is at most 0.5; as for GUUCCGUUGGCGUUAAGGUAAUGAGUCUCCCUCCUAAGGAGAAGACUGCGGGUUCGAGUCCCGUACAGCACG, 0.67.
As for GUUCCGUUGGCGUUAAGGUAACGCGGCUGCCUCCUAAGGAGAAGACUGCGGGUUCGAGUCCCGUACCGAACG, the figure is at most 0.5; as for GUUCCGUUGGCGUUAUGGCAACGCGUCUUACUCCUAAGGAGAAGCCUGCGGGUUCGAGUCCCGUACGGAACG, at most 0.5.
As to GUUCCGUUGGCGUUAUGGUAACUCGUCUCCCUCCUAAGGAGAAGACUGCGGGUUCGAGUCCCGUACGCAACG, the yeast fitness was 0.514.
As for GUUCCGUUGGCGUUAUGGUAACGCGUCUCCCUCCCAAGGAGAAGACUGCGGGGUCGAGUCCCGUACGGAACG, the yeast fitness stood at 0.634.
Consider GUUCCGUUGGCGUUAUGGUAACUCGUCUCCCUCCUAAGGAGAAGACUGCGGGUUCGAGUCGCGUACGGAACG, for which the yeast fitness was at most 0.5.
With GUUCCGUUGGCGUUAUGGUAACGCGUCUCCCUUCUUAGGACAAGACUGCGGGUUCGAGUCCCGUACGGAACG, the yeast fitness is at most 0.5.
Turning to GUUCCGUUGGCGUUAGGGAAACGCGUCUCCCUCCUAAGGAGGAGACUGCGGAUUCGAGUCCCGUACGGAACG, the yeast fitness was at most 0.5.
For the variant GUUCCGUUGGCGUUAUGGUAACGCGACUCCCUCCUAAGGAGAAGACUGCGGGUUCGAGUCCGGUACGGAACG, the yeast fitness is at most 0.5.
As for GUUCCGUUGGCGUUAUGGAAACGCGUCUCCCUCCUCAGGAGAAGACUGCGGGUUCGAGUCCCGUACGGAACG, the figure is at most 0.5; as for GUUCCGUUGGCGUUAUGGAACCGCGUCUCCCUCCUAAGGAGAAGACUCCGGGUUCGAGUCCCGUACGGAGCG, 0.505.
As for GUUCCGUUGGCGUUAUGGUAACCCGUCUGCCUCCUAAGGAGAAGACUGCGAGUUCCAGUCCCGUACGGAACG, the figure is at most 0.5; as for GUUCCGUUGGCGUUAUGGUAACGCGUCUCCCUCCUAAGGAGAAGACUGAGGGUUCGAGUCCCGUACGAAACG, at most 0.5; as for GUUCCGUUGGCGUUAUGGUAACGCGUCUCCCUCGUACGGAGAAGACUGCGGGUUCGCGUCCCGUACGGAACG, at most 0.5.
With GUUCCGUUGGCGUUAUGGUAACGCGUCUCCCUCCUAAGGAGAAGAUUCCGGGUUCGAGUCCCAUACGAAACG, the yeast fitness is at most 0.5.
As for GUUCCGUUGGCGUUAUGGUAACGCGUCUACCUCCUAAGGAGAAGACUGAGGGUUCGAGUCCCGUACGGUACG, the figure is at most 0.5; as for GUUCCGUUGGCGUUAUGGUAACGCGUCUCCCUCCUAAGGAGAACACUGCAGGUUCGAGUCCCGUACGGAACG, at most 0.5.
For the variant GUUCCGUUGGCGUUAUGGUAACGCGUCUCCCUCGUAAGGAGAAGACUGGGGGUUCGAGUCCCGUAUGGAACG, the yeast fitness is at most 0.5.
GUUCCGUUGGCGUUAUGGUAACGCGUCUCCCUCCUAAGGAGAAGACUGCGGGUUCGAGUCCGGUACGGAACG: the yeast fitness was determined as 0.692.
GUUCCGUUGGCGUUAUGGUAACGCGUCUCCCUCCAAAGGAGAAGACUGCGGAUUCGAGUCGCGUAAGGAACG: the yeast fitness was at most 0.5.
For GUUCCGUUGGCGUUAUGGUAACGCGUCUCCCUCCUAACGAGAAGAAUGCGGGUUCGAGUCCCGUACGGAACG the value was 0.551; for GUUCCGUUGGCGUACUGGUGUCGCGUCUCCCUCCUAAGGAGAAGACUGCGGGUUCGAGUCCCGUAGGGAACG, at most 0.5; for GUUCCGUUGGCGUUAUGGUAACGCGUCUCCCUCCUAAGGACAAGACUGCGGGUUCGAGUCCCGUACGGAACG, 0.565.
As for GUUCCGUUGGCGUUAUGGUAACGCGUCUCCCUCCUAAGGAGAAGACUGUGGGUUCGAGUCCCGUACGGAACG, the figure is 0.629; as for GUUCCGUUGGCGUUAUGGAACCGCGUCUCCCUCCUAAGGAGAAGACUCCGGGUUCGAGUCCCAUACGGAGCG, at most 0.5; as for GUUCCGUUGGCGUUAUGGUAACGCGUCUCCCUCCUAAGGAGAAGACAGCGGGUUCGAGUCCCGUACGGGACG, 0.66.
For GUUCCGUUGGCGUUAGGGUAACGCGUCUCCCUGCUAAGGAGAAGACUGCAGGUUCGACUCCCCUACGGAACG the value was at most 0.5; for GUUCCGUUGGCGUUAUGGUAACGCGGCUCCCUCCUAAGGAGAAGACUGCGGGUUCAAGUCCCGUGUGGAACG, at most 0.5; for GUUCCGUUGGCGUUAUGGUAACGCGACUCCCUCCUAAGGAGAAGACUGCGGGUUCGAGUCCCGUACGGAACG, 0.694.
Take GUUCCGUUGGCGUUAAGGUAACGCGUGUCCCUCCUAAGGUGAAGACUGCGGGUUCGUGUCCCGUAAGGAACG: the yeast fitness is at most 0.5.
Turning to GUUCCGUUGGCGUUAUGGUAACGCGUCUCCCUCCUAAGGAGAAGACUGCGGGUUCGAGUCCUGUAGGGAACG, the yeast fitness was at most 0.5.
As for GUUCCGUUGGCGUUAUCGUAACGAGUCUCGCUCCUAAGGAGAAGACUGCGGGUUCGAGUCCAGUACGGAUCG, the figure is at most 0.5; as for GUUCCGUUGGCGUUAUGGUAACGCGUCUCCCUCCUAAGGAGAAGACUGCGGGUUCGAGACCCGUACGGAACG, 0.583; as for GUUCCGUUGGCGUUAUGGUAACGCGUCUCUCUCCUAAGGAGAAGACUGCGGGUUCGAGUCCCGUACGGAACG, 0.558.
For GUUCCGUUGGCGUUAUGGUAACGCGUCUCACUCCUAAGGAGAAGACUGCGGGUUCGAGUCCCGUACGGAACG the value was 0.565; for GUUCCGUUGGCGUUAUGGUAACGCGGCUCCCUCCUAAGGAGAAGACUGGGGGUUCGAGUCCCGUACGGAACG, at most 0.5.
As for GUUCCGUUGGCGUUAUGGUAACGCGUCUCCUUCAUAAGGAGAAGUCUGUGGGUUCGAGUCCCGUACGGAACG, the figure is at most 0.5; as for GUUCCGUUGGCGUUAUGGUAACGCGUUUCCCUCCUAAGGAGAAGACUGCGGGUUGGAGUCCCGUACGGAACG, 0.517; as for GUUCCGUUGGCGUUAUGGUAACGCGUCUCUCUCCUAAGGAGAAGACUGCGGGUUGGAGUCCCGUACGGAACG, at most 0.5.
With GUUCCGUUGGCGUUAUGGUAACGCGUCUCCCUCCUAAGGAGAAGACUGCGGGCUCGAGUCCCGUACGGAACG, the yeast fitness was 0.613.
With GUUCCGUUGGCGUUAUGGUAACGCGUCUCACUCCUAAGGAGAUGACUGUGGGUUCGAGUCCCGUACGGAACG, the yeast fitness stood at 0.545.
For GUUCCGUUGGCGUUAUGGUAACGCGUCUCCCUCCUAAGGAGAAGACUGCGGCUUCGAGUCCCGUACGGAACG, the yeast fitness is at most 0.5.
As for GUUCCGUUGGCGUUAUCGUAACGCGUCUCCCUCCUAAGGAGAAGACUGCGGGUUCGAGUCCCGUACGGAGCG, the figure is at most 0.5.
In the case of GUUCCGUUGGCGUUAUGAUAACGCGUCUCCCUCCUAAGGAGAAGACUGCGGGUUCGAGUCCCGUACGGAACG, the yeast fitness is at most 0.5.
As for GUUCCGUUGGCGUUAUGGUAACGCAUCUCCCUCCAAAGUAGAAGACUGCGGGUUCGAGUCCCGUGCGGAACG, the figure is at most 0.5; as for GUUCCGUUGGCGUUAUGGUAACGCAUCUCGCUCCUAAGGAGAAGACUGCGGGUUCGAGUCCGGUACGGAACG, at most 0.5.
Regarding GUUCCGUUGGCGUUAUGGUAACGCGUCUCUCUCCUAAGGAGAAGACUGCGGGUUCGAGUCCAGUACGGAACG, the yeast fitness was at most 0.5.
GUUCCGUUGGCGUUAUGGUAACGCGACUCCCUCCUAAGGAGAAGACUGCGGGUUCGACUCCCGUACGGAACG: the yeast fitness is at most 0.5.
For GUUCCGUUGGCGUUAUGGUAACGCGUCUCGCUCCUAAGGGGAAGACUGCGGGUUCGAGUCCCGUAUGGAACG the value was at most 0.5; for GUUCCGUUGGCGUUAUGAUAACGCGUCUCACUCCUAAGGAGAAGACUGCGGGUUCGAGUCCCGUACGGAACG, at most 0.5.
Turning to GUUCCGUUGGCGUUAUGGUAACGCGUCUCCCUCCUAAGGAGAAGACUGCGGAUUCGAGUCCCGUACGCAACG, the yeast fitness was at most 0.5.
GUUCCGUUGGCGUUAUGGUAACGGGUCUCCCUCCUAAGGAGAAGACUGCGGGUUCGCGUCCCGUACGGAACG: the yeast fitness was at most 0.5.
As for GUUCCGUUGGCGUUAUGGUAACGCGUCUCCCUCGUAAGGAGAAGACUGCGGGUUCGAGUCCCGUAUGGAACG, the figure is at most 0.5; as for GUUCCGUUGGCGUUAUGGUAACGCGUCUCCCUCCUAAGGAGAAGACUGCGGGUUCGAGUGCCGUACGGACCG, at most 0.5; as for GUUCCGUUGGCGUUAUGGUAACGCGUCUCGCGCCUAAGGAGAAGACUGCGGGUUCGAGUCCCGUACGGAACG, at most 0.5.
For GUUCCGUUGGCGUUAUAGUAACGCGUCUCCCUCCUAAGGAGACGAUUGCGGGUUCGAGUCCCGUACGGAACG the value was at most 0.5.
For GUUCCGUUGGCGUUAUGGUAACACGUCUCCUUCCUAAGGAGAUGACUGCGGGUUCGAGUCCCGUACGGAACG, the yeast fitness was at most 0.5.
As to GUUCCGUUGGCGUUAUGGUAACGCGUCUCCCUCCUAAGAAGAAGACUGCGGGUUCGAGUCCCGUACGGAACG, the yeast fitness came out at 0.671.
For GUUCCGUUGGCGUUAUAGUAACCCGUCUUCCUCGUAAGGAGAAGCCUGCGGGUGCGAGUCCCGUACGGAACG the value was at most 0.5; for GUUCCGUUGGCGUUAUGGUAACGCGUCUCACUCCUAAGGAGAUGACUGCGGGUUCGAGUCCCGUACGGAACG, at most 0.5.
Turning to GUUCCGUUGGCGUUAUGGUAACGCGUCUUCCUCCUAUGGAGAAGACUGAGGGUUCGAGUCCCGUACAGAACG, the yeast fitness is at most 0.5.
As for GUUCCGUUGGCGUUAUGGUAACGCAUCUCCCUCCUAAGGAGAAGACUGCGGGUUCGAGUCCCGUACGGAACG, the figure is 0.686.
As for GUUCCGUUGGCGUUAUGGUAACGCGCCUCCCUCCUAAGGAGAAGACUGCGGGUUCGUGUCCCGUACGGAACG, the figure is at most 0.5; as for GUUCCGUUGGCGUUAUGGUAACGCGUCUCCAUCCUAAGGAGAAGACUGCGGGUUCGAGUCCCGUAAGGAACG, at most 0.5.
As to GUUCCGUUGGCGUACUGGUCACGCGUCUCCCUCCUAAGCAGAAGACUGCGGGUUCGAGUCCCGUACGGCACG, the yeast fitness is at most 0.5.
As to GUUCCGUUGGCGUUAUGGUAACGCGUCUCCAUCCUAAGGAGAAGAUUAUGGGUUCGAGUCCCGUACGGAACG, the yeast fitness was at most 0.5.
On to GUUCCGUUGGCGUUAGGGAAACGCGUCUCCCUCCUAAGGAGGAGACUGCGGGUUCGAGUCCCGUACGGAACG, for which the yeast fitness is 0.512.
Regarding GUUCCGUUGGCGUUAUGGUAACGCGUCUCCCUCCUAAGGAGAAGACUGCGGGUUCGAGUCCCGCGCGGAACG, the yeast fitness worked out at 0.567.
For GUUCCGUUGGCGUUAAGGUAACGCAUCUCCCUCCUAGGGAGAAGACUGCGGGUUCGAGUCCCGUACGGAACG the value was at most 0.5; for GUUCCGUUGGCGUUAUGGUAACGCGUCACCCUCCUAAGGAGAAGACUGCGGGUUCGAGCGCCGUACGGAACG, at most 0.5.
